This note sets out measurements from ChEMBL document CHEMBL1142895, “Discovery of a new insecticide lead by optimizing a target-diverse scaffold: tetrazolinone derivatives” (2007).

The structures appear in SMILES notation. The source made the active and inactive calls. The calls are words filed in the database; no cut-off is given here.

In assay [1] the test system is Cucumis sativus. Put plainly: Inhibition of root growth of Cucumis sativus at 100 mg/L. The format is functional. In outline:
(§1)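 Seeds of each species were grown in Petri dishes with 10 seeds per dish, at 28 °C, 70–80% RH, 16:8 h light:dark photoperiod and 3000 lx light for 5 days. Root and stem lengths were measured for the 10 seeds and averaged. Each test and its controls were run in three replicates, and the data were given probit analysis.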

The subject of assay [2] is Cucumis sativus. Briefly: Herbicidal activity against Cucumis sativus at 450 g ai/ha in greenhouse in vivo test. The format is functional, organism-based.
For assay [3], the system named is Sorghum bicolor. Put plainly: Herbicidal activity against Sorghum bicolor at 450 g ai/ha in greenhouse in vivo test. The format is functional, organism-based.
In assay [4] the test system is Radish. Briefly: Inhibition of stem growth of Raphanus sativus at 100 mg/L. Type of assay: functional. Put shortly: as §1
The subject of assay [5] is Triticum aestivum. Put plainly: Inhibition of root growth of Triticum aestivum at 100 mg/L. Type of assay: functional. Put shortly:
as §1

The test system of assay [6] is Brassica rapa subsp. oleifera. Put plainly: Inhibition of root growth of Brassica campestris at 100 mg/L. The format is functional. Put shortly:
as §1

The subject of assay [7] is Echinochloa crus-galli. Briefly: Inhibition of stem growth of Echinochloa crus-galli at 100 mg/L. The format is functional. In outline: as §1
For assay [8], the system named is Sorghum bicolor. Put plainly: Inhibition of stem growth of Sorghum bicolor at 100 mg/L. Type of assay: functional. In outline: as §1
The test system of the next assay is Tetranychus cinnabarinus. Briefly: Insecticidal activity against Tetranychus cinnabarinus at 250 mg/L. Type of assay: functional. Put shortly:
(§2)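 Groups of 10 of each species were placed in glass Petri dishes and sprayed with test solution using a Potter sprayer. After air-drying, they were held under normal rearing conditions. Mortality at 72 h was taken from the number and size of live larvae relative to untreated controls.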

Assay [9] deals with Triticum aestivum. Briefly: Herbicidal activity against Triticum aestivum at 450 g ai/ha in greenhouse in vivo test. Type of assay: functional, organism-based.
The test system of assay [10] is Radish. Put plainly: Herbicidal activity against Raphanus sativus at 450 g ai/ha in greenhouse in vivo test. The format is functional, organism-based.
In assay [11] the test system is Sorghum bicolor. Put plainly: Inhibition of root growth of Sorghum bicolor at 100 mg/L. Type of assay: functional. Put shortly: as §1
Assay [12] concerns Radish. Briefly: Inhibition of root growth of Raphanus sativus at 100 mg/L. The format is functional. Put shortly:
as §1

The subject of assay [13] is Brassica rapa subsp. oleifera. Briefly: Inhibition of stem growth of Brassica campestris at 100 mg/L. Type of assay: functional. In outline: as §1
Assay [14] deals with Echinochloa crus-galli. Briefly: Herbicidal activity against Echinochloa crus-galli at 450 g ai/ha in greenhouse in vivo test. The format is functional, organism-based.
Assay [15] deals with Triticum aestivum. Briefly: Inhibition of stem growth of Triticum aestivum at 100 mg/L. Type of assay: functional. In outline: as §1
The test system of assay [16] is Cucumis sativus. Put plainly: Inhibition of stem growth of Cucumis sativus at 100 mg/L. The format is functional. In outline: as §1
In another assay the test system is Aphis. Briefly: Insecticidal activity against Aphis medicagini at 250 mg/L. The format is functional. Put shortly:
as §2

Assay [17] has as its system Echinochloa crus-galli. Put plainly: Inhibition of root growth of Echinochloa crus-galli at 100 mg/L. Type of assay: functional. Put shortly: as §1
Assay [18] concerns Brassica rapa subsp. oleifera. Briefly: Herbicidal activity against Brassica campestris at 450 g ai/ha in greenhouse in vivo test. The format is functional, organism-based.

On to `O=c1n(Cc2nnc(SCc3cccc(F)c3)s2)nnn1-c1ccc(Cl)cc1`, for which the inhibition at 100 µg/mL with Cucumis sativus [1] was 30%; in the assay on Radish [4] it was 50%; in the assay with Triticum aestivum [5], 40%; in [6], 40%; in the assay with Echinochloa crus-galli [7], 70%; with Sorghum bicolor [8], 40%. The inhibition at 100 µg/mL amounted to 40% with Sorghum bicolor [11]; 50% in the assay on Radish [12]; 0% in [13]; 70% with Triticum aestivum [15]; 30% in the assay with Cucumis sativus [16]; 50% in the assay on Echinochloa crus-galli [17]. In addition, the outcome (in the assay on Cucumis sativus [2]; in the assay with Sorghum bicolor [3]; with Triticum aestivum [9]; with Radish [10]; with Echinochloa crus-galli [14]; in [18]) was inactive. The Activity in the assay on Tetranychus cinnabarinus was found to be 2.9%; in the assay on Aphis, 0%.
`COc1cc(-n2nnn(C)c2=O)c(Cl)cc1Cl`: the inhibition at 100 µg/mL with Cucumis sativus [1] came to 60%; in the assay with Radish [4], 0%; in the assay with Triticum aestivum [5], 70%; in assay [6], 0%; in the assay with Echinochloa crus-galli [7], 30%; in the assay on Sorghum bicolor [8], 30%. In addition, the inhibition at 100 µg/mL worked out at 70% in the assay on Sorghum bicolor [11]; 0% with Radish [12]; 0% in assay [13]; 50% with Triticum aestivum [15]; 60% in the assay with Cucumis sativus [16]; 30% in the assay with Echinochloa crus-galli [17]. Further, the result (with Cucumis sativus [2]; with Sorghum bicolor [3]; with Triticum aestivum [9]; in the assay with Radish [10]; with Echinochloa crus-galli [14]; in assay [18]) was inactive. Further, the Activity came out at 100% in the assay with Tetranychus cinnabarinus and 0% in the assay with Aphis.
`C=CCSc1nnc(Cn2nnn(-c3ccc(Cl)cc3)c2=O)s1`: the inhibition at 100 µg/mL turned out to be 0% with Cucumis sativus [1]; 40% in the assay with Radish [4]; 50% in the assay on Triticum aestivum [5]; 60% in assay [6]; 70% in the assay on Echinochloa crus-galli [7]; 0% in the assay on Sorghum bicolor [8]. Further, the inhibition at 100 µg/mL in the assay with Sorghum bicolor [11] amounted to 60%; with Radish [12] it was 40%; in [13] it was 40%; in the assay with Triticum aestivum [15], 40%; in the assay with Cucumis sativus [16], 0%; with Echinochloa crus-galli [17], 60%. For the same compound, the result (with Cucumis sativus [2]; with Sorghum bicolor [3]; in the assay with Triticum aestivum [9]; with Radish [10]; in the assay on Echinochloa crus-galli [14]; in assay [18]) was inactive. Moreover, the values for the Activity in the assay with Tetranychus cinnabarinus and in the assay with Aphis were 72.9% and 0%, respectively.
For the compound `Cc1ccccc1Cn1nnn(-c2ccc(Cl)cc2)c1=O`, the inhibition at 100 µg/mL (with Cucumis sativus [1]; in the assay on Radish [4]; in the assay with Triticum aestivum [5]; in assay [6]; in the assay on Echinochloa crus-galli [7]; in the assay with Sorghum bicolor [8]) was 0% throughout. For the same compound, the inhibition at 100 µg/mL in the assay on Sorghum bicolor [11] is 0%; with Radish [12], 0%; in assay [13] it was 0%; in the assay on Triticum aestivum [15] it was 30%; in the assay with Cucumis sativus [16] it was 0%; in the assay on Echinochloa crus-galli [17], 0%. Moreover, the outcome (in the assay on Cucumis sativus [2]; with Sorghum bicolor [3]; in the assay with Triticum aestivum [9]; with Radish [10]; in the assay with Echinochloa crus-galli [14]; in assay [18]) was inactive. The Activity came to 2.9% in the assay on Tetranychus cinnabarinus and 21.7% in the assay with Aphis.
Consider `O=c1n(Cc2nnc(SCc3ccccc3F)s2)nnn1-c1ccc(Cl)cc1`, for which the inhibition at 100 µg/mL was 70% in the assay with Cucumis sativus [1]; 60% with Radish [4]; 80% in the assay on Triticum aestivum [5]; 80% in assay [6]; 70% in the assay with Echinochloa crus-galli [7]; 70% in the assay on Sorghum bicolor [8]. The inhibition at 100 µg/mL in the assay on Sorghum bicolor [11] is 70%; with Radish [12] it was 80%; in assay [13] it was 70%; in the assay with Triticum aestivum [15] it was 80%; in the assay on Cucumis sativus [16] it was 70%; in the assay with Echinochloa crus-galli [17] it was 60%. Besides, the result (in the assay with Cucumis sativus [2]; in the assay with Sorghum bicolor [3]; with Triticum aestivum [9]; in the assay on Radish [10]; in the assay on Echinochloa crus-galli [14]; in [18]) was inactive. Besides, the Activity in the assay with Tetranychus cinnabarinus came out at 0%; in the assay on Aphis, 18.6%.
Regarding `Cc1ccccc1CSc1nnc(Cn2nnn(-c3ccc(Cl)cc3)c2=O)s1`, the inhibition at 100 µg/mL is 0% in the assay with Cucumis sativus [1]; 40% in the assay with Radish [4]; 60% in the assay on Triticum aestivum [5]; 50% in assay [6]; 70% with Echinochloa crus-galli [7]; 30% in the assay with Sorghum bicolor [8]. Also, the inhibition at 100 µg/mL in the assay with Sorghum bicolor [11] came to 0%; with Radish [12], 40%; in assay [13], 30%; with Triticum aestivum [15] it was 60%; in the assay on Cucumis sativus [16], 0%; in the assay on Echinochloa crus-galli [17], 60%. The outcome (with Cucumis sativus [2]; in the assay with Sorghum bicolor [3]; with Triticum aestivum [9]; in the assay on Radish [10]; in the assay with Echinochloa crus-galli [14]; in assay [18]) was inactive. The Activity in the assay on Tetranychus cinnabarinus and in the assay on Aphis was 0% in each case.
For the compound `CCCCCCSc1nnc(Cn2nnn(-c3ccc(Cl)cc3)c2=O)s1`, the inhibition at 100 µg/mL in the assay on Cucumis sativus [1] is 0%; with Radish [4], 30%; in the assay on Triticum aestivum [5] it was 0%; in [6] it was 70%; in the assay with Echinochloa crus-galli [7] it was 0%; in the assay with Sorghum bicolor [8], 40%. Also, the inhibition at 100 µg/mL was determined as 60% in the assay on Sorghum bicolor [11]; 40% in the assay with Radish [12]; 40% in assay [13]; 30% with Triticum aestivum [15]; 0% with Cucumis sativus [16]; 0% in the assay on Echinochloa crus-galli [17]. Besides, the outcome (with Cucumis sativus [2]; in the assay on Sorghum bicolor [3]; in the assay with Triticum aestivum [9]; in the assay on Radish [10]; in the assay on Echinochloa crus-galli [14]; in [18]) was inactive. Moreover, the results for the Activity with Tetranychus cinnabarinus and in the assay with Aphis were 4.3% and 0%, respectively.
Consider `O=c1n(Cc2nnc(SCc3ccccc3)s2)nnn1-c1ccc(Cl)cc1`, for which the inhibition at 100 µg/mL is 60% in the assay on Cucumis sativus [1]; 40% in the assay on Radish [4]; 60% in the assay with Triticum aestivum [5]; 60% in [6]; 70% in the assay with Echinochloa crus-galli [7]; 70% in the assay with Sorghum bicolor [8]. The inhibition at 100 µg/mL in the assay with Sorghum bicolor [11] was found to be 60%; with Radish [12], 60%; in assay [13] it was 50%; with Triticum aestivum [15], 60%; in the assay with Cucumis sativus [16] it was 60%; in the assay with Echinochloa crus-galli [17] it was 60%. Also, the outcome (in the assay on Cucumis sativus [2]; in the assay with Sorghum bicolor [3]; with Triticum aestivum [9]; in the assay with Radish [10]; with Echinochloa crus-galli [14]; in assay [18]) was inactive. Also, the Activity in the assay on Tetranychus cinnabarinus was determined as 2.9%; in the assay with Aphis, 5.7%.
In the case of `O=c1n(Cc2nnc(SCc3cccc(Cl)c3)s2)nnn1-c1ccc(Cl)cc1`, the inhibition at 100 µg/mL in the assay on Cucumis sativus [1] is 0%; in the assay on Radish [4], 30%; in the assay with Triticum aestivum [5], 60%; in assay [6], 0%; with Echinochloa crus-galli [7], 0%; in the assay on Sorghum bicolor [8], 50%. For the same compound, the inhibition at 100 µg/mL stood at 40% with Sorghum bicolor [11]; 50% in the assay with Radish [12]; 0% in [13]; 70% in the assay on Triticum aestivum [15]; 40% with Cucumis sativus [16]; 0% in the assay with Echinochloa crus-galli [17]. The outcome (with Cucumis sativus [2]; in the assay on Sorghum bicolor [3]; in the assay on Triticum aestivum [9]; in the assay with Radish [10]; with Echinochloa crus-galli [14]; in [18]) was inactive. Besides, the Activity in the assay on Tetranychus cinnabarinus amounted to 5.7%; with Aphis, 2.9%.

Usually inhibition stands for the percentage by which the read-out fell short of the control. A high value points to a strong effect.
